Measurements published in publication PMC5723703 (Pharmacology Research & Perspectives, 2017).
Values joined by “and” are separate entries in the source; they are usually repeats but may differ in a detail not shown here. Identical values can stand only once. Like-named read-outs stand apart in the source and are kept apart here.

What was measured:
S1P1 receptor [1] = molecular target: T1, S1P1 receptor (Homo sapiens, UniProt P21453); type: biochemical
S1P2 receptor [2] = molecular target: T2, S1P2 receptor (Homo sapiens, UniProt O95136); type: biochemical
T2 sequence (O95136 whole entry): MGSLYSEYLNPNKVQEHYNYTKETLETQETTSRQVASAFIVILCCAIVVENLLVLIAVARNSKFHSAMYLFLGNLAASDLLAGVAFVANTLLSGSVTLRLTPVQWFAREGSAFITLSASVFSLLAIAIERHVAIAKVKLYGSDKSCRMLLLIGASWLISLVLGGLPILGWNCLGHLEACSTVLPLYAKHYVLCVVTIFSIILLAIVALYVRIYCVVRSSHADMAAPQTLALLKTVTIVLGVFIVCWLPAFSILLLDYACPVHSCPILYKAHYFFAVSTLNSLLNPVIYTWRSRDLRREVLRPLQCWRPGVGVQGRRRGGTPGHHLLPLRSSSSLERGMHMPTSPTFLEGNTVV

human S1P3 receptor = human S1P3 receptor (Homo sapiens, UniProt Q99500); type: biochemical
Chain of human S1P3 receptor (Q99500 whole entry): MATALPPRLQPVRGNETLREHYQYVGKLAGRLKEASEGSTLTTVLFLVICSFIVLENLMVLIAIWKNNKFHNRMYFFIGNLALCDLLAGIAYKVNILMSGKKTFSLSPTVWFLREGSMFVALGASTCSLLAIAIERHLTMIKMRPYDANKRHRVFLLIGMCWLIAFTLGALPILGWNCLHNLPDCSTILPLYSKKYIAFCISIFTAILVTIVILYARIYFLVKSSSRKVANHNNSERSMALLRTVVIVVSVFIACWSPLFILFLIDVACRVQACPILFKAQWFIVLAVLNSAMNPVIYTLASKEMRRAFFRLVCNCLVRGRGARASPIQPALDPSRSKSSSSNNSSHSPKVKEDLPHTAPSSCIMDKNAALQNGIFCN

human S1P4 receptor = molecular target: T3, human S1P4 receptor (Homo sapiens, UniProt O95977); type: biochemical
T3 sequence (O95977 1-384): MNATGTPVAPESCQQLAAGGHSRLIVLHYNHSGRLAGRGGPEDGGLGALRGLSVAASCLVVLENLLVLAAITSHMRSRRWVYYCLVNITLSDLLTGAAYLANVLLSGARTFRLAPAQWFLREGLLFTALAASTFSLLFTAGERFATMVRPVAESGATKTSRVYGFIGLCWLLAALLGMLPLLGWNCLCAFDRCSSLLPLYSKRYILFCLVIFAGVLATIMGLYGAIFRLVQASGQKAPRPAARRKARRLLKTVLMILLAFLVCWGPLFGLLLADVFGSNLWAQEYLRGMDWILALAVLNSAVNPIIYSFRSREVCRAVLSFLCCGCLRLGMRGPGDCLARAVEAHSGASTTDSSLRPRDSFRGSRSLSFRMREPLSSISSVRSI
Summary of the method: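 Membranes from CHO cells expressing recombinant human S1P4 were used for (35S)-GTPγS binding as a measure of G protein activation. EC50 was fitted with the compound's own maximal response as the top and the no-effect level of the lowest concentration as the bottom.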

human S1P5 receptor = human S1P5 receptor (Homo sapiens, UniProt Q9H228); type: biochemical
Chain of human S1P5 receptor (Q9H228 whole entry): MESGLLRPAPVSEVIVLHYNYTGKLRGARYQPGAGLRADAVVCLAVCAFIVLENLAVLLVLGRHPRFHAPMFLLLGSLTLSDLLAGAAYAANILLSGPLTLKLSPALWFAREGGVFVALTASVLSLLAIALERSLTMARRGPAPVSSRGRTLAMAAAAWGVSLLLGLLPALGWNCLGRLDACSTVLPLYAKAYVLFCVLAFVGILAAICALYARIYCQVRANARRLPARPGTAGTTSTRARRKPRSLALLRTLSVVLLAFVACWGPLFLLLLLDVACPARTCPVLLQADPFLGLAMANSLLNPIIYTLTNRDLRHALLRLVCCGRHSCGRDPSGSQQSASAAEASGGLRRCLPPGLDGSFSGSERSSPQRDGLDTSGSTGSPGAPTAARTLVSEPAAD

S1P1 receptor [3] = molecular target: T1, S1P1 receptor; type: biochemical; remark: listed apart in the source
S1P1 receptor [4] = molecular target: T1, S1P1 receptor; experiment: Ca2+ mobilization assay; type: cell-based
S1P1 receptor [5] = molecular target: T1, S1P1 receptor; experiment: Ca2+ signaling in CHO cells expressing recombinant human S1P1 receptor; type: cell-based
rat mesenteric arteries = experiment: Isometric force development, isolated rat mesenteric arteries
Summary of the method: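 After CO₂ euthanasia, two mesenteric artery rings (1.5 mm, 2nd and 3rd branch) were mounted on 20 μm wires in a wire myograph with modified Krebs-Henseleit buffer. Viability was checked with KCl 60 mmol/L. Endothelium was confirmed by acetylcholine (10^-5 mol/L) relaxation of rings precontracted with U46619 (10^-6 mol/L).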

[6] = tested on: spontaneous hypertensive rats; experiment: Blood pressure and heart rate by telemetry in conscious SHR; type: in vivo, rat
rat trachea = experiment: Isometric force development, isolated rat tracheal rings
human bronchi = experiment: Isometric force development, isolated human bronchial rings
Wistar rats [7] = experiment: In vivo lung function; set-up: species or system rat; settings: n = 10
Summary of the method: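 Male Wistar rats (200-250 g), acclimatised at least 7 days, were unrestrained, conscious and breathing spontaneously in whole-body plethysmograph chambers (calibrated with a 5 mL air injection), one rat per chamber. Baseline was recorded for 120 min. Single oral dosing used 0.25% methylcellulose/0.05% Tween 80 vehicle, followed by recording for 6 h.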

Wistar rats [8] = experiment: Blood lymphocyte count in rats after oral administration; type: in vivo, rat
[9] = Compound concentrations in rat plasma; type: in vivo; settings: for plasma concentration at time of maximal lymphocyte count reduction (6 hours): rats
C57BL/6 mice [10] = experiment: Lymphocyte count and plasma concentration in mice; type: in vivo, mouse; settings: three repeated doses of 6 mg·kg^‐1·day^‐1, day 0 vs day 2 (data not shown)
C57BL/6 mice [11] = experiment: Mouse MOG33-55 EAE model with spinal cord histopathology; type: in vivo
Summary of the method: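 EAE was induced in 6-week-old female C57BL/6JOlaHsd mice with 150 μg MOG33-55 in CFA, s.c. into both flanks under isoflurane, plus a pertussis toxin boost. Dosing was 6 mg·kg^‐1·day^‐1 or vehicle (0.25% methylcellulose, 0.05% Tween 80) from day 0 or day 14, with daily scoring 0–5. Spinal cords were taken after saline perfusion, formalin-fixed, and 4 μm sections stained with HE and cresyl violet/Luxol fast blue; naïve mice served as controls.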

S1P2 receptor [12] = molecular target: T2, S1P2 receptor; experiment: Impedance-based analysis of S1P2 receptor signaling in CHO-hS1P2 cells; type: cell-based; settings: 0.05-5000 nM
[13] = EC50 hS1P4, (35S)-GTPγS, CHO membranes, geometric mean, n = 2‐4
[14] = percentage of maximal response induced by 1 or 10 μmol·L^‐1 S1P

T1 sequence (P21453 whole entry): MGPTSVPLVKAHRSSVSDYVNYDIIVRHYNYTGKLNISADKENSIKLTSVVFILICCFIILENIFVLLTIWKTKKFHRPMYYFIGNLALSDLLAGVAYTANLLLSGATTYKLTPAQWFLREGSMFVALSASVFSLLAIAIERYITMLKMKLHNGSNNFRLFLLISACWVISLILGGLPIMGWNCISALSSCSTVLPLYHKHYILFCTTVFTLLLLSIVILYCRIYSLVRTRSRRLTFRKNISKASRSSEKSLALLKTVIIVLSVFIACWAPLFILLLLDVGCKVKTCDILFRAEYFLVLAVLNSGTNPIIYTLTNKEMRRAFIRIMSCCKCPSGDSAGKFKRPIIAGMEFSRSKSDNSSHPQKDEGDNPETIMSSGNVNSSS

CCc1cc(-c2noc(-c3cc(OC)nc(C4CCCC4)c3)n2)cc(C)c1OC[C@@H](O)CO [Cenerimod, (S)‐3‐(4‐(5‐(2‐cyclopentyl‐6‐methoxypyridin‐4‐yl)‐1,2,4‐oxadiazol‐3‐yl)‐2‐ethyl‐6‐methylphenoxy)propane‐1,2‐diol]
fold higher potency on the S1P1 receptor compared to the natural ligand S1P (S1P1 receptor [1]; (35S)-GTPγS EC50 ratio): 16 fold | Emax (S1P1 receptor [1]; read-out: E max (%) hS1P1): 126% | EC50 (S1P2 receptor [2]): > 10000 nM | agonist activity on the S1P2 receptor (S1P2 receptor [2]; up to the highest tested concentration (10 μmol·L^‐1)): no detectable agonist activity | EC50 (human S1P3 receptor): 228 nM | fold less active at the S1P3 receptor than S1P (human S1P3 receptor; (35S)-GTPγS EC50 ratio): at least 2000 fold | fold less active at the S1P3 receptor than pFTY720 (human S1P3 receptor; (35S)-GTPγS EC50 ratio): 400 fold | Emax (human S1P3 receptor; read-out: E max (%) hS1P3): 81% | EC50 (human S1P4 receptor; EC50 S1P4 receptor, (35S)-GTPγS, human recombinant receptor): 2100 nM | EC50 (human S1P4 receptor; [13]): 2130 nM | Emax (human S1P4 receptor; read-out: E max (%) hS1P4): 123% | EC50 (human S1P5 receptor): 36 nM | fold less potent on the S1P5 receptor than pFTY720 (human S1P5 receptor; (35S)-GTPγS EC50 ratio): 70 fold | fold more potent on the S1P5 receptor than the natural ligand S1P (human S1P5 receptor; (35S)-GTPγS EC50 ratio): twofold | Emax (human S1P5 receptor; read-out: E max (%) hS1P5): 65% | EC50 (S1P1 receptor [3]): 2 nM | EC50 (S1P1 receptor [4]): 1040 nM | fold less potent in Ca^2+ signaling than in (35S)‐GTPγS assays (S1P1 receptor [4]; HUVEC): approximately 500 fold | EC50 (S1P1 receptor [5]): 124 nM | contraction of rat mesenteric arteries (rat mesenteric arteries; 10 μmol·L^‐1, n = 4): did not contract | effect on heart rate (HR) ([6]; 30 mg·kg^‐1 single oral dose): no effect | decrease of mean arterial blood pressure (MAP) ([6]; 30 mg·kg^‐1 single oral dose, 48 hours observation period): 9 ± 3 mmHg | contraction of upper and lower rat trachea (rat trachea; highest tested concentration 10 μmol·L^‐1, n = 4): complete lack of response | contraction of human bronchi (human bronchi; 10 μmol·L^‐1): no contraction | Penh (index of bronchoconstriction) vs vehicle (Wistar rats [7]; 100 mg·kg^‐1 p.o., 4 hours evaluation period): did not increase | single oral dose at which plateau of lymphocyte reduction is reached (Wistar rats [8]): 1 mg·kg^‐1 | time until lymphocyte count returned to predose levels (Wistar rats [8]; 1 mg·kg^‐1 single oral dose): ≤ 48 h | decrease of blood lymphocyte count (Wistar rats [8]; 1 mg·kg^‐1 single oral dose, P < .001): 63 ± 4% | blood lymphocyte count after dosing (Wistar rats [8]; 1 mg·kg^‐1 single oral dose, from 7900 ± 690 before dosing): 2900 ± 370 lymphocytes/μL | time until lymphocyte count returned to physiological levels after the last dose (Wistar rats [8]; 1 mg·kg^‐1·day^‐1 oral for 7 days (data not shown)): ≤ 2 days | reduction of blood lymphocyte count at 48 hours (Wistar rats [8]; 3 mg·kg^‐1 single oral dose): more than 40% | time until lymphocyte count returned to physiological levels after the last dose (Wistar rats [8]; 3 mg·kg^‐1·day^‐1 oral for 7 days (data not shown)): ≤ 4 days | reduction of peripheral blood lymphocyte count after 48 hours (Wistar rats [8]; 10 mg·kg^‐1 single oral dose): 65 ± 3% | plasma concentration ([9]; 4 hours after oral administration of 100 mg·kg^‐1, Wistar rats (Penh study)): 4.4 ± 0.6 μg·mL^‐1 | Tmax ([9]; Wistar, rat, plasma, po): 3 h | plasma concentration at time of maximal lymphocyte count reduction (6 hours) ([9]; 1 mg·kg^‐1 single oral dose): 41 ± 2 ng·mL^‐1 | plasma concentration at time of maximal lymphocyte count reduction (6 hours) ([9]; 10 mg·kg^‐1 single oral dose): 869 ± 73 ng·mL^‐1 | compound accumulation (C57BL/6 mice [10]): absence of compound accumulation | mice completely protected from disease development (C57BL/6 mice [11]; 6 mg·kg^‐1·day^‐1 from day 0 (preventive), n = 8): Five out of eight | clinical score reached (maximum reduction), all treated mice (C57BL/6 mice [11]; 6 mg·kg^‐1·day^‐1 from day 14 (therapeutic), n = 8): 0.5 | incidence and severity of spinal cord demyelination (C57BL/6 mice [11]; preventive or therapeutic regimen, 6 mg·kg^‐1·day^‐1): equally reduced | maximal clinical score of the individual mice that developed disease (C57BL/6 mice [11]; preventive treatment 6 mg·kg^‐1·day^‐1, three of eight mice): 2.5 and 3.0 and 0.5 | time to reach clinical score of 0.5 after treatment initiation, two mice (C57BL/6 mice [11]; therapeutic treatment): ≤ 11 days | S1P2 receptor agonist activity in more sensitive (cellular) assays (S1P2 receptor [12]): no S1P2 receptor agonist activity

CCCCCCCCc1ccc(CCC(N)(CO)CO)cc1 [FTY720, reference compound]
decrease of heart rate (HR) ([6]; 3 mg·kg^‐1 single oral dose): 26 ± 8 bpm | increase of mean arterial blood pressure (MAP) ([6]; 3 mg·kg^‐1 single oral dose, 48 hours observation period): 12 ± 2 mmHg | Penh (index of bronchoconstriction) vs vehicle (Wistar rats [7]; 3 or 10 mg·kg^‐1 p.o. single dose): significant dose‐dependent increases

CCCCCCCCCCCCC/C=C/[C@@H](O)[C@@H](N)COP(=O)(O)O [S1P, Sphingosine‐1‐phosphate, reference compound]
EC50 (human S1P3 receptor): 0.1 nM | EC50 (human S1P4 receptor; [13]): 60 nM | EC50 (S1P1 receptor [4]): 34 nM | constriction of lower rat trachea (rat trachea; 1 μmol·L^‐1, in presence of Ca^2+ (2.5 mmol·L^‐1), n = 3): induced lower rat trachea constriction

CCCCCCCOc1ccc(CCC(N)(CO)COP(=O)(O)O)cc1C(F)(F)F (stereo not drawn) [p-amiselimod (pMT-1303)]
rat trachea constriction (rat trachea; lower rat trachea, 1 μmol·L^‐1 and 10 μmol·L^‐1): induced effective rat trachea constriction

CCCCCCCCc1ccc(CCC(N)(CO)COP(=O)(O)O)cc1 (stereo not drawn) [pFTY720, reference compound]
E max (%) hS1P2 (S1P2 receptor [2]; [14]): 11% | E max (%) hS1P4 (human S1P4 receptor; [14]): 109% | EC50 (human S1P4 receptor; read-out: EC50 hS1P4, (35S)-GTPγS, CHO membranes, geometric mean, n = 2‐4): 64 nM | E max (%) hS1P5 (human S1P5 receptor; [14]): 43% | contraction of rat mesenteric arteries (rat mesenteric arteries; 1, 10 or 100 nmol·L^‐1, n = 4): concentration‐dependent contraction | contraction of upper and lower rat trachea (rat trachea; 10, 100 or 1000 nmol·L^‐1, n = 4): concentration‐dependent contractile response | E max contraction of human bronchi (human bronchi; % of reference contraction to KCl (50 mmol·L^‐1), mean ± SEM, n = 4): 86.5 ± 20.2% | pEC50 contraction of human bronchi (human bronchi; mean ± SEM, n = 4): 6.4 ± 0.5
